HSV replic up – increases HSV replication in cells; 220,000 compounds, 0.005% hits; maximum fold increase; HSV replication augmentation in cells, fold increase; in the data active = maximum fold increase above about 1.5; tested in PC3 cells
STAT1 blocker – reduces IFN-gamma driven STAT1 reporter signal; AID 920; 200,000 compounds, 0.35% hits; NIH 3T3 STAT1-luciferase reporter, luminescence; inhibition, % at 5.5 µM;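 active = inhibition above a set limit, the mean inhibition across all tested compounds plus 3 SD, cut at about 34% in these data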
KCC2 mod – KCC2 (human) Cl- transport modulation | Q9H2X9 | KCC2 cells, thallium flux FluoZin-2 fluorescence | B-score of Tl+ flux slope (higher = more flux/activation; lower = inhibition) at 10 µM | 190,000 compounds, 2.2% hits;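 active = thallium flux slope and its plate-corrected score both differing from the plate sample mean at a set confidence after two filtering rounds, in either direction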;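 note: slope of fluorescence scaled to starting intensity during 10 to 20 s after thallium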
Target sequence (Q9H2X9 whole entry, looked up): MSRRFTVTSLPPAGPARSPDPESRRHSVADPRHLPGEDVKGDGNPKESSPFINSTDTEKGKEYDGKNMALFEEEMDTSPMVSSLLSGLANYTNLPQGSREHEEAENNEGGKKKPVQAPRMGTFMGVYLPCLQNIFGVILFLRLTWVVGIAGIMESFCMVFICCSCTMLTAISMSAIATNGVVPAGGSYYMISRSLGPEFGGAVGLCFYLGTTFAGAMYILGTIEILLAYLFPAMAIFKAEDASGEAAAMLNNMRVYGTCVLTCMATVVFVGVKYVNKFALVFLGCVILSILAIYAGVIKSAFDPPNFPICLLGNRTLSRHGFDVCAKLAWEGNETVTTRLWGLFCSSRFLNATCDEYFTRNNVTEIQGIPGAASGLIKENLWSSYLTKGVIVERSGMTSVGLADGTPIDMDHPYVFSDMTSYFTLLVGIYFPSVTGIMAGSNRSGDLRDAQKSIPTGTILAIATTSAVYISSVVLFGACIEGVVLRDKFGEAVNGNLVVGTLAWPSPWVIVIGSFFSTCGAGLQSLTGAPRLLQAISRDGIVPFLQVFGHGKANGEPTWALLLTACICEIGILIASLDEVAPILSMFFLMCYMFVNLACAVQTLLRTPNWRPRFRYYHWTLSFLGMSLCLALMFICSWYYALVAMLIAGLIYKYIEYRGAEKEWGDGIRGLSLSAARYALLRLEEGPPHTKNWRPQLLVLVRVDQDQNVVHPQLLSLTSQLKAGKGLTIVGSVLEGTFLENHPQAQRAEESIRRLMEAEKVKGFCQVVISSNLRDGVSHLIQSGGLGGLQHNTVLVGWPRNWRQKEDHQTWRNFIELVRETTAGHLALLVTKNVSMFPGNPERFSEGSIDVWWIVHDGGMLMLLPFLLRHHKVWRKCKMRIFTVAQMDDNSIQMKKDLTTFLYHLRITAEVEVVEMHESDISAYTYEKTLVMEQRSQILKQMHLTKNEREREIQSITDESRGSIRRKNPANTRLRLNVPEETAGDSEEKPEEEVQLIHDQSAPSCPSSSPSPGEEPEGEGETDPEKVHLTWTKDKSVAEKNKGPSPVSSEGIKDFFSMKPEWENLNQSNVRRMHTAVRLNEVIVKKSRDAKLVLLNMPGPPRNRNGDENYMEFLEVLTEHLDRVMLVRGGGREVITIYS
STAT3 inh – reduces IL-6 driven STAT3 reporter signal; U3A cells, IL-6 STAT3-luciferase reporter, luminescence; host cell line lacks STAT1; inhibition, % at 5.5 µM; 190,000 compounds, 0.89% hits; AID 862;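 active = inhibition above the mean inhibition across all screened compounds plus 3 SD, cut at about 44% in these data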
STAT1 activator – activators of IFN-gamma induced STAT1 signaling. NIH 3T3 STAT1-luciferase reporter, luminescence; 100% = IFN-gamma alone, no compound. activation (% of control), % at 5.5 µM. 200,000 compounds, 2.6% hits. AID 932;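 active = activation above the screen-wide mean activation plus 3 SD, cut at about 130% in these data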
STAT3 activator – STAT3 signaling activation. U3A cells, IL-6 STAT3-luciferase reporter, luminescence; 100% = signal with IL-6 EC80 alone. activation (% of control), % at 5.6 µM. 190,000 compounds, 0.91% hits. AID 871;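 active = activation above the screen-wide mean of compound activation plus 3 SD, cut at about 130% in these data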
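System – human U3A cells carrying STAT3-luciferase construct · Probe or stimulus – Interleukin-6, 33 ng/mL · Schedule – compound 1 h, then IL-6 6 h at 37 °C · Signal – luminescence from STAT3-driven luciferase reporter · Evaluation – percent of IL-6-only median luminescence · Benchmarks – IL-6-only high control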
STAT1 act conf – confirmation of STAT1 signaling activators | shares compounds with STAT1 activator | 1,200 compounds, 97% hits | activation (% of control), % at 5.7 µM | NIH 3T3 STAT1-luciferase reporter, IFN-gamma potentiation, luminescence; 100% = IFN-gamma EC80 alone, no compound;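 active = activation above a set limit carried over from the earlier primary STAT1 screen, cut at about 140% in these data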
NFkB act – counter-screen for STAT1 activators: NF-kappaB activation; shares compounds with STAT1 activator; HEK293T NF-kB luciferase reporter, TNF-alpha stimulated, luminescence; 100% = TNF-alpha with vehicle only; activation (% of control), % at 5.7 µM; 1,200 compounds, 43% hits;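 active = activation above the mean of solvent-only control wells plus 3 SD, set per campaign, cut at about 130% in these data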;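 note: TNF-alpha given at a submaximal dose yielding about 80% of full reporter signal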
STAT3 act STAT1c – human STAT3 activation in STAT1 activator counter-screen; shares compounds with STAT1 activator; U3A cells STAT3-luciferase reporter, IL-6, luminescence; cells lack STAT1; 100 = IL-6 alone, no compound effect; activation (% of control), % at 5.7 µM; 1,200 compounds, 46% hits; AID 1316;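 active = activation above the solvent-only control well mean plus 3 SD, set per plate batch, cut at about 110% in these data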;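 note: higher means more STAT3 reporter activation so hits are non-selective activators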
Each line names hits and unclear results; the compound was inactive in the other large screens (follow-up assays come after a bar, where shown). Most compounds without a hit are left out; they make up all but 5.5% or so of the library.

Cc1ccc(-c2cc(N)n(-c3ccc(F)cc3)n2)cc1	STAT1 activator 155 | STAT1 act conf 142 | NFkB act inactive | STAT3 act STAT1c inactive
CCn1c(O)c(/C=C2\C=Nc3ccccc32)sc1=O	STAT1 activator 178.5 | STAT1 act conf 174.6 | NFkB act 140.0 | STAT3 act STAT1c 126.3
c1ccc(OCCSc2nnnn2-c2ccccc2)cc1	KCC2 mod -3.8, STAT1 activator 160 | STAT1 act conf 204 | NFkB act inactive | STAT3 act STAT1c 117
CCN(CC)C1=NC=CC(c2ccccc2)=CC1C (stereo unspecified)	none
Cc1nn(CC(=O)NNC(=O)c2ccccc2F)c([N+](=O)[O-])c1Br	none (no result: STAT1 blocker, STAT3 inh, STAT1 activator, STAT3 activator)
O=C(Nn1c(C2CCCCC2)nc2ccccc2c1=O)c1ccc([N+](=O)[O-])cc1	none
Clc1ccc(-c2cn3c(n2)-c2ccccc2C3)cc1Cl	STAT1 activator 196 | STAT1 act conf 258 | NFkB act 134 | STAT3 act STAT1c 135
CC(C)(/C=N/NC(=O)CSCc1ccccc1Cl)CCC#N	none
Cc1ccc2nc(-c3ccc(NS(=O)(=O)c4ccc(F)c(F)c4)cc3)sc2c1	STAT1 activator 172.5 | STAT1 act conf 217.0 | NFkB act 137.1 | STAT3 act STAT1c inactive
COCCNc1nc(-c2cc3ccccc3o2)cs1	STAT1 activator 194 | STAT1 act conf 230 | NFkB act inactive | STAT3 act STAT1c inactive
CC(C)OC(=O)/C(C#N)=C/c1c[nH]c2ccccc12	none
CCc1ccc(C2=NN(C(C)=O)C(c3ccco3)C2)cc1 (stereo unspecified)	STAT1 activator 160 | STAT1 act conf 178 | NFkB act inactive | STAT3 act STAT1c 123
O=C(Nc1nc2ccc(S(=O)(=O)N3CCCC3)cc2s1)c1cccs1	none
CCOC(=O)c1[nH]c2ccc(OC)cc2c1NS(=O)(=O)c1ccc(OC)cc1OC	none
Cc1ccc(NCc2nc3ccccc3n2C)cc1	STAT1 activator 152.7 | STAT1 act conf 183.2 | NFkB act inactive | STAT3 act STAT1c 189.7
Cc1ccc(NC(=O)c2ccc(C(C)(C)C)cc2)cc1-n1cnnn1	none
Cc1ccc(CNC(=O)C(C)OC(=O)c2cccs2)cc1 (stereo unspecified)	none
COc1ccc(Cl)c2c1[nH]c1nc(SCc3ccccn3)nnc12	STAT1 activator 189 | STAT1 act conf 175 | NFkB act 144 | STAT3 act STAT1c 124
Fc1ccccc1Nc1nc2c(s1)CCc1ccccc1-2	STAT1 activator 198 | STAT1 act conf 268 | NFkB act 157 | STAT3 act STAT1c 161
COc1ccc2nc(Nc3nc(C)c(C(C)=O)s3)sc2c1	STAT1 activator 164 | STAT1 act conf 180 | NFkB act inactive | STAT3 act STAT1c inactive
Oc1c(Cl)cc(Cl)cc1/C=C/c1ccc2cccc(O)c2n1	HSV replic up inconclusive
CN(C)S(=O)(=O)c1ccc2nc(NC(=O)c3cccs3)sc2c1	STAT1 activator 153 | STAT1 act conf 179 | NFkB act inactive | STAT3 act STAT1c 117
COc1ccc(N/C=C\C(=O)c2ccc3c(c2)OCO3)cc1OC	STAT1 activator 156 | STAT1 act conf 171 | NFkB act inactive | STAT3 act STAT1c inactive
C/C(N)=C(/C#N)C(=O)COC(=O)c1cc(C)n(-c2ccc(F)cc2)c1C	STAT1 activator 154 | STAT1 act conf 173 | NFkB act inactive | STAT3 act STAT1c 153
O=C(Nc1ccc2sccc2c1)c1ccc(Cl)s1	STAT1 activator 192 | STAT1 act conf 275 | NFkB act 138 | STAT3 act STAT1c 113
Cc1ccc(C(=O)/C=C/Nc2ccc([N+](=O)[O-])cc2Br)cc1	none (no result: KCC2 mod)
Cc1ccc2nc(NC(=O)Cc3cccs3)sc2c1	STAT1 activator 154 (no result: KCC2 mod) | STAT1 act conf 180 | NFkB act 137 | STAT3 act STAT1c inactive
Clc1ccc(-c2cn3c(n2)SCC3)cc1	STAT1 activator 158 | STAT1 act conf 183 | NFkB act 137 | STAT3 act STAT1c 122
COc1ccccc1Nc1nc(N)nc(-c2cc3ccccc3o2)n1	none
CCc1ccc(Nc2ncnc3nc[nH]c23)cc1	none (no result: STAT1 blocker, STAT3 inh, STAT1 activator, STAT3 activator)
Cc1cccc(NC(=O)Nc2cc(C)cc(C)n2)c1	STAT1 activator 169 | STAT1 act conf 193 | NFkB act inactive | STAT3 act STAT1c inactive
CCN(/C=N/c1sc2c(c1C#N)CCCCC2)CC	STAT1 activator 158 | STAT1 act conf 182 | NFkB act 135 | STAT3 act STAT1c 125
COc1ccccc1CNC(=O)CN(C)CC(=O)Nc1cccc(F)c1	none
CCC(=O)Nc1nc2c(OC)ccc(OC)c2s1	none (no result: KCC2 mod)
NCCNc1ccc([N+](=O)[O-])c(NC2CC2)c1	none (no result: HSV replic up)
COc1cc(/C=N/NC(=O)c2cc(C)oc2C)cc(OC)c1OC	none
O=C(Nc1ccc(N2CCCC2)c(Cl)c1)c1ccc([N+](=O)[O-])o1	STAT1 activator 159 | STAT1 act conf inactive | NFkB act 133 | STAT3 act STAT1c inactive
O=C(NCCc1ccccc1)c1ccc(Cl)nc1	STAT1 activator 156.4 | STAT1 act conf 162.8 | NFkB act inactive | STAT3 act STAT1c 121.2
COc1ccc(/C=C/C(=O)Nc2cc(=O)n(C)c(=O)n2C)cc1	none
CC(/C=N/NC(=O)c1cccs1)=C\c1ccco1	STAT1 activator 171 | STAT1 act conf 173 | NFkB act inactive | STAT3 act STAT1c inactive
COc1ccc(C)cc1S(=O)(=O)N(C)CC(=O)N1CCC(C(N)=O)CC1	none
Cc1cc(C(=O)CN2C(=O)NC3(CCCCC3)C2=O)c(C)n1Cc1ccco1	STAT1 activator 158.1 | STAT1 act conf 179.9 | NFkB act 136.8 | STAT3 act STAT1c 134.1
CCN1CCN(C(=O)c2cc3c(s2)-c2ccccc2S(=O)(=O)C3)CC1	none
Clc1ccccc1OCc1nc(-c2ccccn2)no1	STAT1 activator 168 (no result: HSV replic up) | STAT1 act conf 225 | NFkB act inactive | STAT3 act STAT1c inactive
Cc1nn(-c2ccccc2)c2nc(N)c(C#N)c(-c3ccc(F)cc3)c12	none
Cc1cc(OCC(=O)OCC(=O)Nc2cc(C(F)(F)F)ccc2N2CCOCC2)ccc1Cl	none
C=CCSc1nncn1/N=C/c1ccc(OC)cc1	STAT1 activator 183.8 | STAT1 act conf 200.5 | NFkB act 145.9 | STAT3 act STAT1c 133.1
Cc1ccnc(NC(=O)c2sc3ccccc3c2Cl)c1	STAT1 activator 165 | STAT1 act conf 130 | NFkB act inactive | STAT3 act STAT1c inactive
COc1ccc(C2N=C(c3ccccc3)NC(c3ccccc3)=N2)cc1	none

Screening results: PubChem, several laboratories
